Laboratory results as given in ChEMBL document CHEMBL1146514, “New peptaibols from Mycogone cervina” (J Nat Prod, 2004).
Values after ≈ are worked out from the molar mass of the structure shown. Active and inactive are the calls of the source. The rule behind the calls is not given here. Where a SMILES comes first, the peptide text is derived from it. [ ]: non-standard residue; d: D form. The star is where a group is joined. X1 = CC(=O)OC[C@H](CC(C)C)N*; Aib = CC(C)(N)C(=O)O

Legend:
[1] = system: Bacillus subtilis; test: Antimicrobial activity against Bacillus subtilis ATCC 6633 at 100 ug/disk after 24 hrs by standard disk assay; type: functional; details: ATCC 6633, 24 h, read-out: IZ
Summary of the method: (§1)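 Bacteria grown on nutrient agar at 37 °C. Test plates seeded with 5×10^5 cells per mL. Compound loaded onto 6 mm filter disks placed on the agar. Inhibition zone diameters read after 24 h.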

[2] = system: Brevibacillus brevis; test: Antimicrobial activity against Bacillus brevis ATCC 9999 at 100 ug/disk after 24 hrs by standard disk assay; type: functional; details: ATCC 9999, 24 h, read-out: IZ; summary of the method: as §1
[3] = system: Micrococcus luteus; test: Antimicrobial activity against Micrococcus luteus ATCC 21415 at 100 ug/disk after 24 hrs by standard disk assay; type: functional; details: ATCC 21415, 24 h, read-out: IZ; summary of the method: as §1
[4] = system: L1210; test: Cytotoxicity against mouse L1210 cells; type: functional, cell-based
Summary of the method: (§2)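 Cells were grown and assayed in RPMI 1640 medium, and the IC50 was reported.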

[5] = Cytotoxicity against human COLO320 cells; type: functional, cell-based; details: COLO 320; summary of the method: as §2
[6] = system: L1210; test: Cytotoxicity against mouse L1210 cells at 100 ug/ml; type: functional, cell-based

Row | Structure (SMILES) | zone of inhibition at 100 µg/disc [1] [mm] | zone of inhibition at 100 µg/disc [2] [mm] | zone of inhibition at 100 µg/disc [3] [mm] | IC50 [4] [µg/mL] | IC50 [5] [µg/mL] | Activity [6]
1 | CC(=O)N[C@@H](CC(C)C)C(=O)NC(C)(C)C(=O)N1CCC[C@H]1C(=O)NC(C)(C)C(=O)N[C@@H](CC(C)C)C(=O)NC(C)(C)C(=O)N1CCC[C@H]1C(=O)N[C@@H](C)C(=O)NC(C)(C)C(=O)N1CCC[C@H]1C(=O)N[C@H](C(=O)N[C@H](COC(C)=O)CC(C)C)C(C)C (Ac-L[Aib]P[Aib]L[Aib]PA[Aib]PV-X1) | 11 | 10 | 16 | 32 (≈ 26 µM) | 40 (≈ 32.5 µM) | 
2 | CC(=O)N[C@@H](CC(C)C)C(=O)NC(C)(C)C(=O)N1CCC[C@H]1C(=O)NC(C)(C)C(=O)N[C@@H](CC(C)C)C(=O)NC(C)(C)C(=O)N1CCC[C@H]1C(=O)N[C@@H](C)C(=O)NC(C)(C)C(=O)N1CCC[C@H]1C(=O)N[C@H](C(=O)N[C@H](CO)CC(C)C)C(C)C [CERVININ] | 8 | 7 | 15 |  | 80 (≈ 67.4 µM) | inactive
